For 1 molecule, Activity and EC50 results are on record in ChEMBL document CHEMBL4014306, “Pyrazolopyrimidines as Potent Stimulators for Transient Receptor Potential Canonical 3/6/7 Channels” (J Med Chem, 2017).

As a reminder, the EC50 is the concentration giving half of the maximal effect.

What all share (type): cell-based
One data set has as its system HEK293. In words: Induction of intracellular calcium level in HEK293 cells at 30 uM measured for 2.5 mins by Fluo-4-AM dye based FLIPR assay. The settings on record: human, hek293, 2.5 min. (In general: Calcium flux is commonly read through the fluorescence of an indicator in the cells.)
In data set [1] the target is T1, Short transient receptor potential channel 6 (Mus musculus) (UniProt Q61143).
T1 sequence (whole entry): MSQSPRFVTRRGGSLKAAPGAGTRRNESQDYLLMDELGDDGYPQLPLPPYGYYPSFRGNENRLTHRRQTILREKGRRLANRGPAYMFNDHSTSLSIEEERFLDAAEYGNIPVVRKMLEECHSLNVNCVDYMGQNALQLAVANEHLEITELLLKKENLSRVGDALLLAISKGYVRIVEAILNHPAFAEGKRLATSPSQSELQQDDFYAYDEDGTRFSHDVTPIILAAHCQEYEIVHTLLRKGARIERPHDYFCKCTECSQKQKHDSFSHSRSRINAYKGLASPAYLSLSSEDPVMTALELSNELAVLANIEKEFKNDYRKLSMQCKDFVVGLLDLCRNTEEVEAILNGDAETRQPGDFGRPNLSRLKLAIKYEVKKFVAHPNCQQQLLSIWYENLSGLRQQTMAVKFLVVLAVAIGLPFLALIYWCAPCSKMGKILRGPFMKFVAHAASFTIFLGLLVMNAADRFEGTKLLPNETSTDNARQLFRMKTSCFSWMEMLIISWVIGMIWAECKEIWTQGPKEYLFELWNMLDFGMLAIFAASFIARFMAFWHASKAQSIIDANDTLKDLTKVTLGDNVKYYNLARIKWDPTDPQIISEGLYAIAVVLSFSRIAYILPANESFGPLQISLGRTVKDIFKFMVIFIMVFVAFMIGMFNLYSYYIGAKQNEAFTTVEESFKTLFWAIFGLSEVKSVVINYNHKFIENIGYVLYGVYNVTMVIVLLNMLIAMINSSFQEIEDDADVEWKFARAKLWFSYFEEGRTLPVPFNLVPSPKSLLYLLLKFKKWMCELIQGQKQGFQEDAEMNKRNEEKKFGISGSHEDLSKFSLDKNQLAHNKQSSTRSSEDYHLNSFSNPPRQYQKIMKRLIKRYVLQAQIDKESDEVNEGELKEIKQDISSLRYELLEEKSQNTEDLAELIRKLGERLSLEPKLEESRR
In words: (§1) Agonist activity at mouse TRPC6 expressed in HEK293 cells co-expressing Gq11-PLCbeta fused M5 receptor assessed as increase in intracellular calcium level by Fluo-4-AM dye-based fluorescence assay. An outline of the steps: (§2)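 Stable HEK293 line coexpressing mouse TRPC6 and M5 receptor, held under G418 and hygromycin B. Cells are loaded with Fluo4-AM or Fluo8-AM in 2 mM Ca2+ extracellular solution at pH 7.4 with 2 mM probenecid, and read at 32 °C as ΔF/F0.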

For data set [2], the target named is T2, Short transient receptor potential channel 6 (Mus musculus, UniProt Q61143).
T2 sequence (Q61143 whole entry): T1 sequence (whole entry)
Described as §1. An outline of the steps: as §2

As for `CCOC(=O)N1CCC(c2cc(O)n3nc(C)c(-c4ccc(F)cc4)c3n2)CC1`, the Activity entry with HEK293 was “Non-Toxic”; in data set [1], “Dose-dependent effect”. Besides, the concentration giving a half-maximal response (EC50) in data set [2] turned out to be 7.2 µM.
